Columns and labels:
Mrp4 [1] = target: T1, Mrp4 (Mus musculus, UniProt E9Q236); test: Effect of MK571 on tissue distribution of vaginally administered TFV; format: in vivo
T1 sequence (E9Q236 1-1325): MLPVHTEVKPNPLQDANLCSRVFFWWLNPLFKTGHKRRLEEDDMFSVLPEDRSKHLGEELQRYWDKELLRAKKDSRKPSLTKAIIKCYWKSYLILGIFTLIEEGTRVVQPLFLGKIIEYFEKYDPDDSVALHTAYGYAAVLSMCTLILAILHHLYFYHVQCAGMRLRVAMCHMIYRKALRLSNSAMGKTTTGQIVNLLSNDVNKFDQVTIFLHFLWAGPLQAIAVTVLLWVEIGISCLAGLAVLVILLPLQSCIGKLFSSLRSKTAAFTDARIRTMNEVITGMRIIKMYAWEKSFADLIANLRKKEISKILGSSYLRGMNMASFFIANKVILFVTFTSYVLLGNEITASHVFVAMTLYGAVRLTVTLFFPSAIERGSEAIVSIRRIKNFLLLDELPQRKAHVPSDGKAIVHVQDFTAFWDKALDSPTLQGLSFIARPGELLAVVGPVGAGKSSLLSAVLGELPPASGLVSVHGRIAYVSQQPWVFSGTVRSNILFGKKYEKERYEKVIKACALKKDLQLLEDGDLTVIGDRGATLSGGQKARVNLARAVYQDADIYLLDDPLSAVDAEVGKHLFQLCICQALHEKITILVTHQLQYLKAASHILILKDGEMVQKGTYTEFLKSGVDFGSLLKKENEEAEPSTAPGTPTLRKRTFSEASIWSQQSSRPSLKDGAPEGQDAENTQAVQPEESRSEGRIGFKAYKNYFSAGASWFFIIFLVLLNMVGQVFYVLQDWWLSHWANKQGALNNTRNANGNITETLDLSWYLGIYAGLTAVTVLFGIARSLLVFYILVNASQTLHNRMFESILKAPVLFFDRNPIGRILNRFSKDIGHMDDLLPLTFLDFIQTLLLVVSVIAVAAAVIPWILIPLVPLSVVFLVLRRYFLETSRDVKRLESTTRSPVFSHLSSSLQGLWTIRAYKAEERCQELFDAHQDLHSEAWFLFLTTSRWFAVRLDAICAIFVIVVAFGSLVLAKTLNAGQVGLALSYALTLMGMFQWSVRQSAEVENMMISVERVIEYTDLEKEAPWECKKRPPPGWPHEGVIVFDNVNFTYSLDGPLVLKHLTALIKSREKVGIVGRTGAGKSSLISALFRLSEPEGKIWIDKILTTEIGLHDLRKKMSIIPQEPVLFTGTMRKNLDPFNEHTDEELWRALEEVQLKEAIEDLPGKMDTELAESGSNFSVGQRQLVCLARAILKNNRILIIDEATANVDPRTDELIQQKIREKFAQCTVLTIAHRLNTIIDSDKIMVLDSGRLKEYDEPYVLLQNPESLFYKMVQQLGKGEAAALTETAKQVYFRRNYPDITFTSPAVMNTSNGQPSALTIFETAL
Outline: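 Synchronized mice got IP saline or MK571 (100 μL, 7.5 mg/mL), then 20 μL vaginal gel 30 min later. Gel: 2.7% universal placebo (pH 4.4) with 3H-TFV plus unlabelled TFV, ±MK571. Ketamine/xylazine IP 5 min before gel. At 0.5 and 1 h: CVL (8 × 25 μL saline), plasma, tissues. Scintillation counting; total TFV from labelled:unlabelled ratio. 7–13 mice per point; ANOVA.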

Mrp4 [2] = target: T1, Mrp4; test: Effect of MK571 on tissue distribution of IP-administered TFV; format: in vivo
Outline: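 Synchronized mice received 100 μL saline or saline containing 7.5 mg/mL MK571 IP. 15 min later they received 100 μL 3H-TFV in saline IP (0.94 × 10−5 mmol/mL, 125 μCi/mL). At 1.5 h: CVL (3 × 20 μL saline), plasma and tissues. Samples were dissolved in Solvable overnight at 50 °C, decolorized with H2O2 (50 °C, 1 h), then counted by scintillation. Two groups compared by t-test.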

[3] = In vitro release of TFV from gels, Franz cell apparatus; format: physicochemical
Outline: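 Gels containing TFV, with or without MK571, were placed in the donor chamber of a Franz cell with PBS in the acceptor chamber. Acceptor TFV concentration over time gave cumulative release (30 and 60 min) and Papp. Three gels per group, mean ± SD.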

[4] = target: glucocorticoid receptor (GR); details: agonist; approximate; cited from earlier work
NRs for estrogen = details: cited from earlier work
[5] = tested on: NRs for mineralocorticoids; details: cited from earlier work
P-gp (Abcb1a) = test: Real-time RT-PCR of transporter mRNA in mouse tissues after exogenous hormones; format: in vivo; details: uterus and endocervix; Gapdh-normalized
Outline: (§1)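 Tissues were taken from naturally cycling mice at estrus or diestrus (vaginal cytology staging) and from PMSG- or Depo-Provera-synchronized mice, 3–5 mice each. Real-time RT-PCR transporter mRNA was normalized to Gapdh by the 2−ΔCt method; Student's t-test between stages.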

P-gp (Abcb1b) = test: as above; format: in vivo; details: uterus and ectocervix; Gapdh-normalized
Outline: as §1

Bcrp (Abcg2) = test: as above; format: in vivo; details: uterus; Gapdh-normalized
Outline: as §1

Mrp4 (Abcc4) = test: as above; format: in vivo; details: uterus, endocervix, and colorectum; Gapdh-normalized
Outline: as §1

P-gp (Abcb1a/1b) protein = format: in vivo, mouse; details: endocervix, ectocervix, vagina
Outline: (§2)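 Tissues came from natural estrus and diestrus mice (staged by vaginal cytology) and synchronized mice (estrus 24 h after PMSG; diestrus 7 days after first Depo-Provera), at least 3 mice each. Primary antibody dilutions: P-gp 1:15, Bcrp 1:25, Mrp4 1:15, overnight at 4 °C. Then biotinylated secondary (1:200, 30 min RT), ABC 30 min, AEC, hematoxylin. Non-immune IgG as negative control.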

Bcrp protein = format: in vivo, mouse; details: compared to the natural estrous stages
Outline: as §2

Mrp4 protein = format: in vivo, mouse; details: endocervix, ectocervix, and vagina; vs natural estrous cycle
Outline: as §2

[6] = MK571 incorporated into TFV gel vs control, 0.5 h post gel
[7] = MK571 incorporated into TFV gel vs control, 1.0 h

CN(C)C(=O)CCSC(SCCC(=O)O)c1cccc(/C=C/c2ccc3ccc(Cl)cc3n2)c1 (stereo not drawn) [MK571]
TFV concentrations in plasma, uterus, and colorectum (Mrp4 [1]; MK571 IP solution 30 min before vaginal TFV gel vs TFV gel only): only slightly increased or remained unchanged | TFV concentration in CVL and endocervix (Mrp4 [1]; [6]): remained unchanged | TFV concentration in mouse vaginal tissue (Mrp4 [1]; [6]): significantly higher | TFV concentration in plasma, uterus, ectocervix, and colorectum (Mrp4 [1]; [6]): slightly, but not significantly, increased | TFV CVL concentration (Mrp4 [1]; [7]): significantly decreased | TFV concentration in plasma and uterus (Mrp4 [1]; [7]): remained unchanged | TFV concentration in the colorectum (Mrp4 [1]; [7]): significantly increased | decrease in TFV concentration in endocervix, ectocervix, and vagina (Mrp4 [1]; [7]): not statistically significant | TFV concentration in CVL and vagina (Mrp4 [2]; MK571 IP 15 min before IP TFV, 1.5 h post-TFV, p = 0.04): increased | TFV colorectum/plasma ratio (Mrp4 [2]; MK571 IP co-administration, IP TFV, 1.5 h, p = 0.006): significantly increased | TFV vagina/plasma ratio (Mrp4 [2]; MK571 IP co-administration, IP TFV, 1.5 h, p = 0.03): significantly increased | permeability coefficient Papp of TFV, gel with vs without MK571 ([3]; Franz cell apparatus, acceptor chamber): almost identical | impact of MK571 incorporation into the gel on in vitro release profile of TFV ([3]; vs gel containing TFV alone, Franz cell, PBS acceptor): did not have any impact

CC(=O)O[C@]1(C(C)=O)CC[C@H]2[C@@H]3C[C@H](C)C4=CC(=O)CC[C@]4(C)[C@H]3CC[C@@]21C [MPA, medroxyprogesterone acetate]
EC50 [4]: ~0.01 µM | binding to nuclear receptor (NRs for estrogen): does not bind significantly | binding to nuclear receptor [5]: does not bind significantly

C[C@H](Cn1cnc2c(N)ncnc21)OCP(=O)(O)O [TFV, tenofovir]
TFV distribution compared to its plasma concentration (Mrp4 [2]; after IP administration, 1.5 h): preferentially distributed into cervicovaginal tissues and fluid

PMSG: exogenous hormone known to stimulate estrogen levels, used to synchronize mice into estrus
Abcb1a mRNA level compared to either stage of the natural cycle (P-gp (Abcb1a)): significantly altered | Abcb1b mRNA level compared to either stage of the natural cycle (P-gp (Abcb1b)): significantly altered | Bcrp mRNA level compared to either stage of the natural cycle (Bcrp (Abcg2)): significantly altered | Mrp4 mRNA level compared to either stage of the natural cycle (Mrp4 (Abcc4)): significantly altered | P-gp protein abundance or localization compared to natural estrous cycle (P-gp (Abcb1a/1b) protein): did not exert an obvious effect | Bcrp protein density in vaginal epithelium (Bcrp protein): appeared to decrease | epithelial and stromal abundance of Mrp4 protein (Mrp4 protein): decreased

From article PMC5362249 (Biochemical pharmacology, 2016)
